From ChEMBL document CHEMBL3627695, “1-Benzyl-2-methyl-3-indolylmethylene barbituric acid derivatives: Anti-cancer agents that target nucleophosmin 1 (NPM1)” (Bioorg Med Chem, 2015)

Tests used:
CCRF-CEM = experiment: Anticancer activity against human CCRF-CEM cells after 48 hrs by sulforhodamine B assay; format: functional
Procedure, shortened: (§1)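 NCI-60 human tumour cell line panel. Compounds dissolved in DMSO/H2O and tested at five 10-fold dilutions (10⁻⁴ M to 10⁻⁸ M) for 48 hr. GI50 is the molar concentration giving 50% reduction in net cell growth relative to cell numbers on day 0.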

HL-60(TB) = experiment: Anticancer activity against human HL-60(TB) cells after 48 hrs by sulforhodamine B assay; format: functional; conditions: HL-60, 48 h; procedure, shortened: as §1
K562 = experiment: Anticancer activity against human K562 cells after 48 hrs by sulforhodamine B assay; format: functional; conditions: K562, 48 h; procedure, shortened: as §1
[1] = Anticancer activity against human MOLT4 cells after 48 hrs by sulforhodamine B assay; format: functional; conditions: MOLT-4, 48 h; procedure, shortened: as §1
[2] = Anticancer activity against human RPMI8226 cells after 48 hrs by sulforhodamine B assay; format: functional; conditions: RPMI-8226, 48 h; procedure, shortened: as §1
SR = experiment: Anticancer activity against human SR cells after 48 hrs by sulforhodamine B assay; format: functional
Procedure, shortened: (§2)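 NCI-60 panel protocol. Compounds were dissolved in DMSO/H2O and tested at five 10-fold concentrations (10⁻⁴ to 10⁻⁸ M) with 48 hr incubation. GI50 is the molar concentration giving a 50% reduction in net cell growth relative to cell numbers on day 0.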

A549 = experiment: Anticancer activity against human A549/ATCC cells after 48 hrs by sulforhodamine B assay; format: functional; conditions: A549, 48 h; procedure, shortened: as §1
HOP-62 = experiment: Anticancer activity against human HOP62 cells after 48 hrs by sulforhodamine B assay; format: functional; conditions: HOP-62, 48 h; procedure, shortened: as §1
[3] = Anticancer activity against human HOP92 cells after 48 hrs by sulforhodamine B assay; format: functional; conditions: HOP-92, 48 h; procedure, shortened: as §1
NCI-H226 = experiment: Anticancer activity against human NCI-H226 cells after 48 hrs by sulforhodamine B assay; format: functional; conditions: NCI-H226, 48 h; procedure, shortened: as §1
NCI-H322M = experiment: Anticancer activity against human NCI-H322M cells after 48 hrs by sulforhodamine B assay; format: functional; procedure, shortened: as §1
NCI-H460 = experiment: Anticancer activity against human NCI-H460 cells after 48 hrs by sulforhodamine B assay; format: functional; conditions: NCI-H460, 48 h; procedure, shortened: as §1
NCI-H522 = experiment: Anticancer activity against human NCI-H522 cells after 48 hrs by sulforhodamine B assay; format: functional; conditions: NCI-H522, 48 h; procedure, shortened: as §1
[4] = Anticancer activity against human COLO205 cells after 48 hrs by sulforhodamine B assay; format: functional; conditions: COLO 205, 48 h; procedure, shortened: as §1
[5] = Anticancer activity against human HCC2998 cells after 48 hrs by sulforhodamine B assay; format: functional; conditions: HCC 2998, 48 h; procedure, shortened: as §1
HCT-116 = experiment: Anticancer activity against human HCT116 cells after 48 hrs by sulforhodamine B assay; format: functional; conditions: HCT-116, 48 h; procedure, shortened: as §1
HCT-15 = experiment: Anticancer activity against human HCT15 cells after 48 hrs by sulforhodamine B assay; format: functional; conditions: HCT-15, 48 h; procedure, shortened: as §1
HT-29 = experiment: Anticancer activity against human HT-29 cells after 48 hrs by sulforhodamine B assay; format: functional; conditions: HT-29, 48 h; procedure, shortened: as §1
KM12 = experiment: Anticancer activity against human KM12 cells after 48 hrs by sulforhodamine B assay; format: functional; conditions: KM12, 48 h; procedure, shortened: as §1
SW-620 = experiment: Anticancer activity against human SW620 cells after 48 hrs by sulforhodamine B assay; format: functional; conditions: SW-620, 48 h; procedure, shortened: as §2
SF-268 = experiment: Anticancer activity against human SF268 cells after 48 hrs by sulforhodamine B assay; format: functional; conditions: SF-268, 48 h; procedure, shortened: as §1
[6] = Anticancer activity against human SF295 cells after 48 hrs by sulforhodamine B assay; format: functional; conditions: SF-295, 48 h; procedure, shortened: as §1
[7] = Anticancer activity against human SF539 cells after 48 hrs by sulforhodamine B assay; format: functional; conditions: SF-539, 48 h; procedure, shortened: as §1
SNB-19 = experiment: Anticancer activity against human SNB19 cells after 48 hrs by sulforhodamine B assay; format: functional; conditions: SNB-19, 48 h; procedure, shortened: as §1
SNB-75 = experiment: Anticancer activity against human SNB75 cells after 48 hrs by sulforhodamine B assay; format: functional; conditions: SNB-75, 48 h; procedure, shortened: as §1
U-251 = experiment: Anticancer activity against human U251 cells after 48 hrs by sulforhodamine B assay; format: functional; conditions: U-251, 48 h; procedure, shortened: as §2
[8] = Anticancer activity against human LOXIMVI cells after 48 hrs by sulforhodamine B assay; format: functional; conditions: LOX IMVI; procedure, shortened: as §1
Malme-3M = experiment: Anticancer activity against human MALME-3M cells after 48 hrs by sulforhodamine B assay; format: functional; procedure, shortened: as §1
M14 = experiment: Anticancer activity against human M14 cells after 48 hrs by sulforhodamine B assay; format: functional; conditions: M14, 48 h; procedure, shortened: as §1
MDA-MB-435 = experiment: Anticancer activity against human MDA-MB-435 cells after 48 hrs by sulforhodamine B assay; format: functional; conditions: MDA-MB-435, 48 h; procedure, shortened: as §1
SK-MEL-2 = experiment: Anticancer activity against human SK-MEL-2 cells after 48 hrs by sulforhodamine B assay; format: functional; conditions: SK-MEL-2, 48 h; procedure, shortened: as §1
SK-MEL-28 = experiment: Anticancer activity against human SK-MEL-28 cells after 48 hrs by sulforhodamine B assay; format: functional; conditions: SK-MEL-28, 48 h; procedure, shortened: as §1
SK-MEL-5 = experiment: Anticancer activity against human SK-MEL-5 cells after 48 hrs by sulforhodamine B assay; format: functional; conditions: SK-MEL-5, 48 h; procedure, shortened: as §1
UACC-257 = experiment: Anticancer activity against human UACC257 cells after 48 hrs by sulforhodamine B assay; format: functional; conditions: UACC-257, 48 h; procedure, shortened: as §2
IGROV-1 = experiment: Anticancer activity against human IGROV1 cells after 48 hrs by sulforhodamine B assay; format: functional; conditions: IGROV-1, 48 h; procedure, shortened: as §1
OVCAR-3 = experiment: Anticancer activity against human OVCAR3 cells after 48 hrs by sulforhodamine B assay; format: functional; conditions: OVCAR-3, 48 h; procedure, shortened: as §1
OVCAR-4 = experiment: Anticancer activity against human OVCAR4 cells after 48 hrs by sulforhodamine B assay; format: functional; conditions: OVCAR-4, 48 h; procedure, shortened: as §1
OVCAR-5 = experiment: Anticancer activity against human OVCAR5 cells after 48 hrs by sulforhodamine B assay; format: functional; conditions: OVCAR-5, 48 h; procedure, shortened: as §1
OVCAR-8 = experiment: Anticancer activity against human OVCAR8 cells after 48 hrs by sulforhodamine B assay; format: functional; conditions: OVCAR-8, 48 h; procedure, shortened: as §1
[9] = Anticancer activity against human NCI-ADR-RES cells after 48 hrs by sulforhodamine B assay; format: functional; procedure, shortened: as §1
SK-OV-3 = experiment: Anticancer activity against human SKOV3 cells after 48 hrs by sulforhodamine B assay; format: functional; conditions: SK-OV-3, 48 h; procedure, shortened: as §1
786-0 = experiment: Anticancer activity against human 786-0 cells after 48 hrs by sulforhodamine B assay; format: functional; conditions: 786-0, 48 h; procedure, shortened: as §1
A498 = experiment: Anticancer activity against human A498 cells after 48 hrs by sulforhodamine B assay; format: functional; conditions: A498, 48 h; procedure, shortened: as §1
ACHN = experiment: Anticancer activity against human ACHN cells after 48 hrs by sulforhodamine B assay; format: functional; procedure, shortened: as §1
CAKI-1 = experiment: Anticancer activity against human Caki1 cells after 48 hrs by sulforhodamine B assay; format: functional; conditions: CAKI-1, 48 h; procedure, shortened: as §1
[10] = Anticancer activity against human RXF393 cells after 48 hrs by sulforhodamine B assay; format: functional; conditions: RXF 393, 48 h; procedure, shortened: as §1
SN12C = experiment: Anticancer activity against human SN12C cells after 48 hrs by sulforhodamine B assay; format: functional; procedure, shortened: as §1
TK-10 = experiment: Anticancer activity against human TK10 cells after 48 hrs by sulforhodamine B assay; format: functional; conditions: TK-10, 48 h; procedure, shortened: as §2
UO-31 = experiment: Anticancer activity against human UO31 cells after 48 hrs by sulforhodamine B assay; format: functional; conditions: UO-31, 48 h; procedure, shortened: as §2
DU-145 = experiment: Anticancer activity against human DU145 cells after 48 hrs by sulforhodamine B assay; format: functional; conditions: DU-145, 48 h; procedure, shortened: as §1
MCF7 = experiment: Anticancer activity against human MCF7 cells after 48 hrs by sulforhodamine B assay; format: functional; conditions: MCF7, 48 h; procedure, shortened: as §1
MDA-MB-231 = experiment: Anticancer activity against human MDA-MB-231 cells after 48 hrs by sulforhodamine B assay; format: functional; conditions: MDA-MB-231, 48 h; procedure, shortened: as §1
[11] = Anticancer activity against human Hs 578T cells after 48 hrs by sulforhodamine B assay; format: functional; procedure, shortened: as §1
BT-549 = experiment: Anticancer activity against human BT549 cells after 48 hrs by sulforhodamine B assay; format: functional; conditions: BT-549, 48 h; procedure, shortened: as §1
T47D = experiment: Anticancer activity against human T47D cells after 48 hrs by sulforhodamine B assay; format: functional; procedure, shortened: as §2
MDA-MB-468 = experiment: Anticancer activity against human MDA-MB-468 cells after 48 hrs by sulforhodamine B assay; format: functional; conditions: MDA-MB-468, 48 h; procedure, shortened: as §1
[12] = (§3) Anticancer activity against human OCI-AML3 cells expressing mutant NPM1 assessed as apoptosis for 48 hrs by annexin-V and TO-PRO3 staining based flow cytometry; format: functional, cell-based; conditions: OCI-AML-3, 48 h
Procedure, shortened: (§4)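 OCI-AML3 cells (NPM1c+) in logarithmic growth, passaged 2–3 times weekly. Cells were exposed to the indicated compound concentrations for 48 hr, then stained with annexin V and TO-PRO 3. Percent apoptotic cells was read by flow cytometry. AP50 is the concentration at which 50% of cells undergo apoptosis.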

OCI-AML-3 = experiment: as §3; format: functional, cell-based; procedure, shortened: as §4

COC(=O)c1ccc(Cn2c(C)c(C=C3C(=O)NC(=S)NC3=O)c3ccccc32)cc1
GI50 (CCRF-CEM): 340 nM
GI50 (HL-60(TB)): 220 nM
GI50 (K562): 270 nM
GI50 [1]: 350 nM
GI50 [2]: 310 nM
GI50 (SR): 320 nM
GI50 (A549): 1360 nM
GI50 (HOP-62): 390 nM
GI50 [3]: 250 nM
GI50 (NCI-H226): 410 nM
GI50 (NCI-H322M): 530 nM
GI50 (NCI-H460): 330 nM
GI50 (NCI-H522): 250 nM
GI50 [4]: 200 nM
GI50 [5]: 400 nM
GI50 (HCT-116): 260 nM
GI50 (HCT-15): 330 nM
GI50 (HT-29): 310 nM
GI50 (KM12): 310 nM
GI50 (SW-620): 400 nM
GI50 (SF-268): 420 nM
GI50 [6]: 350 nM
GI50 [7]: 220 nM
GI50 (SNB-19): 1050 nM
GI50 (SNB-75): 460 nM
GI50 (U-251): 320 nM
GI50 [8]: 320 nM
GI50 (Malme-3M): 1480 nM
GI50 (M14): 330 nM
GI50 (MDA-MB-435): 220 nM
GI50 (SK-MEL-2): 1120 nM
GI50 (SK-MEL-28): 1050 nM
GI50 (SK-MEL-5): 1130 nM
GI50 (UACC-257): 800 nM
GI50 (IGROV-1): 510 nM
GI50 (OVCAR-3): 300 nM
GI50 (OVCAR-4): 460 nM
GI50 (OVCAR-5): 420 nM
GI50 (OVCAR-8): 320 nM
GI50 [9]: 350 nM
GI50 (SK-OV-3): 450 nM
GI50 (786-0): 320 nM
GI50 (A498): 190 nM
GI50 (ACHN): 510 nM
GI50 (CAKI-1): 500 nM
GI50 [10]: 300 nM
GI50 (SN12C): 410 nM
GI50 (TK-10): 310 nM
GI50 (UO-31): 410 nM
GI50 (DU-145): 340 nM
GI50 (MCF7): 400 nM
GI50 (MDA-MB-231): 380 nM
GI50 [11]: 220 nM
GI50 (BT-549): 310 nM
GI50 (T47D): 1860 nM
GI50 (MDA-MB-468): 340 nM
AC50 [12]: 1750 nM
Activity (OCI-AML-3): Dose-dependent effect

Cc1c(C=C2C(=O)NC(=S)NC2=O)c2ccccc2n1Cc1ccc(Br)cc1
AC50 [12]: 3300 nM
Activity (OCI-AML-3): Dose-dependent effect
